# Results: ChEMBL document CHEMBL5252516, “Linker Modification Strategies To Control the Prostate-Specific Membrane Antigen (PSMA)-Targeting and Pharmacokinetic Properties of DOTA-Conjugated PSMA Inhibitors” (J Med Chem, 2016)
# What was measured:
# [1] = target: T1, Glutamate carboxypeptidase 2 (Homo sapiens, UniProt Q04609); experiment: Binding affinity to PSMA in human LNCaP cells after 45 mins in presence of 68Ga-labeled PSMA-10 by gamma counting assay; type: cell-based
# Target sequence in this assay (Q04609 whole entry): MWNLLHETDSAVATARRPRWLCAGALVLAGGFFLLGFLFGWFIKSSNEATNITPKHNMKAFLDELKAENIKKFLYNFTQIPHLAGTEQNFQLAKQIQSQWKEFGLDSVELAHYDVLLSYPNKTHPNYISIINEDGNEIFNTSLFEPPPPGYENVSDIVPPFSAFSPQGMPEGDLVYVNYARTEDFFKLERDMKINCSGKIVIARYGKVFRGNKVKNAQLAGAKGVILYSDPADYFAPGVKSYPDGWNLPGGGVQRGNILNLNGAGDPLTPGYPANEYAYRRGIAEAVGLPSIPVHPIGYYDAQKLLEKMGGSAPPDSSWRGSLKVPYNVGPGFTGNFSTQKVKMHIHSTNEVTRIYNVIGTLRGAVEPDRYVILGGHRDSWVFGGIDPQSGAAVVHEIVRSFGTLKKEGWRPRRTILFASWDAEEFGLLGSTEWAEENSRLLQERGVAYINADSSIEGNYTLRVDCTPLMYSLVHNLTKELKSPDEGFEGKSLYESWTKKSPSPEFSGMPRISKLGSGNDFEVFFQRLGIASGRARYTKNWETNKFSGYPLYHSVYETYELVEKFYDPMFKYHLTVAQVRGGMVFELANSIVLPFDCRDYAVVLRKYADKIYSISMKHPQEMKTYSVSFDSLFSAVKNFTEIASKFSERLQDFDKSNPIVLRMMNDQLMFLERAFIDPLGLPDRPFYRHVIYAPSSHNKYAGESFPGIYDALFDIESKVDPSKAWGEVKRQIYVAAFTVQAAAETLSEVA
# [2] = Retention time of the compound by HPLC; type: physicochemical
# [3] = Distribution coefficient, logD of the compound at pH 7.4 in n-octanol/0.1 M HEPES by shake flask method; type: physicochemical
# In short: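 Radiolabelled compound shaken to equilibrium in n-octanol / 0.1 M HEPES pH 7.4. Aliquots of both phases gamma-counted and logD calculated from the phase ratio. Mean ± SD.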
# [4] = target: T1, Glutamate carboxypeptidase 2; experiment: Inhibition of PSMA in human LNCaP cells assessed as cell surface binding per 10^6 cells using 177Lu-labeled compound after 45 mins by gamma counting analysis; type: cell-based
# In short: (§1)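 LNCaP cells (10^5/well) seeded on poly-L-lysine 24 h before. Incubated 45 min at 37 °C with 32 nM 177Lu-labelled compound (25 GBq/µmol) in Opti-MEM, with or without 500 µM 2-PMPA as blocker. Four ice-cold PBS washes, surface fraction stripped with 50 mM glycine pH 2.8, internalized fraction released by 0.3 M NaOH lysis. Both fractions gamma-counted, specific values given as %IA/10^6 cells. Triplicate.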
# Target sequence in this assay (Q04609 whole entry, looked up): as the sequence (Q04609 whole entry) above
# [5] = target: T1, Glutamate carboxypeptidase 2; experiment: Inhibition of PSMA in human LNCaP cells assessed as specific internalization per 10^6 cells using 177Lu-labeled compound after 45 mins by gamma counting analysis; type: cell-based; in short: as §1
# Target sequence in this assay (Q04609 whole entry, looked up): as the sequence (Q04609 whole entry) above
# [6] = Drug uptake in iv dosed BALB/c athymic nude mouse tumor xenografted with human LNCaP cells treated with 68Ga-labeled compound measured after 1 hr by microPET imaging analysis; type: ADME, organism-based; conditions: in vivo
# In short: (§2)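 Male BALB/c nu/nu mice, 6–8 weeks old, with subcutaneous LNCaP xenografts (6 × 10^6 cells in 50% Matrigel, right trunk) of about 1 cm. Tail-vein injection of 68Ga-labelled compound (~30 MBq, 0.5 nmol) under sevoflurane. Dynamic µPET: 60 min emission scan, then 100–120 min scan. SUVmean for tumor, muscle and kidney at 1 h; tumor/muscle ratio. One animal per compound.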
# [7] = Drug uptake in iv dosed BALB/c athymic nude mouse muscle xenografted with human LNCaP cells treated with 68Ga-labeled compound measured after 1 hr by microPET imaging analysis; type: ADME, organism-based; conditions: in vivo; in short: as §2
# [8] = Drug uptake in iv dosed BALB/c athymic nude mouse kidney xenografted with human LNCaP cells treated with 68Ga-labeled compound measured after 1 hr by microPET imaging analysis; type: ADME, organism-based; conditions: in vivo; in short: as §2
# [9] = Ratio of drug uptake in tumor to muscle in iv dosed BALB/c athymic nude mouse xenografted with human LNCaP cells treated with 68Ga-labeled compound measured after 1 hr by microPET imaging analysis; type: ADME, organism-based; conditions: in vivo; in short: as §2
# [10] = Drug uptake in iv dosed BALB/c athymic nude mouse tumor xenografted with human LNCaP cells treated with 68Ga-labeled compound measured upto 120 mins by microPET imaging analysis; type: ADME, organism-based; conditions: in vivo, 2 h; in short: as §2
# [11] = Binding affinity to human serum protein after 1 hr by gel filtration method; type: ADME
SMILES,Ki [1] [nM],Retention_time [2] [min],logD [3],specific cell surface binding (% of applied activity per 10^6 cells) [4] [%],specific internalization (% of added activity per 10^6 cells) [5] [%],SUV [6],SUV [7],SUV [8],Ratio [9],Drug uptake [10],PB [11]
O=C(O)CC[C@H](NC(=O)N[C@@H](CCCCNC(=O)[C@H](Cc1ccc(-c2ccccc2)cc1)NC(=O)CN1CCN(CC(=O)O)CCN(CC(=O)O)CCN(CC(=O)O)CC1)C(=O)O)C(=O)O,0.5,2.59,-1.98,4.93,2.22,0.63,0.23,6.57,2.7,Active,
O=C(O)CC[C@H](NC(=O)N[C@@H](CCCCNC(=O)[C@H]1CC[C@H](CNC(=O)CN2CCN(CC(=O)O)CCN(CC(=O)O)CCN(CC(=O)O)CC2)CC1)C(=O)O)C(=O)O,9.33,1.81,-0.91,4.14,1.24,0.23,0.15,6.86,1.5,Not Active,
O=C(O)CC[C@H](NC(=O)N[C@@H](CCCCNC(=O)CCCCCNC(=O)c1ccc(CNC(=O)CN2CCN(CC(=O)O)CCN(CC(=O)O)CCN(CC(=O)O)CC2)cc1)C(=O)O)C(=O)O,15.3,1.74,-1.92,17.7,2.11,0.3,0.08,4.7,3.8,Not Active,Not Active
O=C(O)CC[C@H](NC(=O)N[C@@H](CCCCNC(=O)[C@H](Cc1cccc2ccccc12)NC(=O)[C@H]1CC[C@H](CNC(=O)CN2CCN(CC(=O)O)CCN(CC(=O)O)CCN(CC(=O)O)CC2)CC1)C(=O)O)C(=O)O,12.8,2.59,-1.95,6.58,0.9,0.29,0.08,2.15,3.6,Not Active,
O=C(O)CC[C@H](NC(=O)N[C@@H](CCCCNC(=O)[C@H](Cc1ccc2ccccc2c1)NC(=O)CCCCCNC(=O)CN1CCN(CC(=O)O)CCN(CC(=O)O)CCN(CC(=O)O)CC1)C(=O)O)C(=O)O,6.31,2.58,-1.88,9.07,2.99,0.14,0.07,2.26,2,,
O=C(O)CC[C@H](NC(=O)N[C@@H](CCCCNC(=O)[C@@H](Cc1ccc2ccccc2c1)NC(=O)[C@H]1CC[C@H](CNC(=O)CN2CCN(CC(=O)O)CCN(CC(=O)O)CCN(CC(=O)O)CC2)CC1)C(=O)O)C(=O)O,8.86,2.56,-2.02,12.2,7.18,0.69,0.27,3.98,,Active,
O=C(O)CC[C@H](NC(=O)N[C@@H](CCCCNC(=O)c1ccc(CNC(=O)CN2CCN(CC(=O)O)CCN(CC(=O)O)CCN(CC(=O)O)CC2)cc1)C(=O)O)C(=O)O,1.97,1.56,-1.99,8.54,5.11,0.28,0.13,2.68,2.2,Active,
O=C(O)CC[C@H](NC(=O)N[C@@H](CCCCNC(=O)c1ccc(CNC(=O)c2ccc(CNC(=O)c3ccc(CNC(=O)c4ccc(CNC(=O)CN5CCN(CC(=O)O)CCN(CC(=O)O)CCN(CC(=O)O)CC5)cc4)cc3)cc2)cc1)C(=O)O)C(=O)O,6.19,2.44,-2.12,25.2,6.86,0.52,0.25,2.21,2.1,Active,

# Continued, values first:
Ki [1] [nM],Retention_time [2] [min],logD [3],specific cell surface binding (% of applied activity per 10^6 cells) [4] [%],specific internalization (% of added activity per 10^6 cells) [5] [%],SUV [6],SUV [7],SUV [8],Ratio [9],Drug uptake [10],PB [11],SMILES
19.4,2.28,-1.98,0.23,0.03,0.18,0.21,2.91,0.9,Not Active,,O=C(O)CC[C@H](NC(=O)N[C@@H](CCCCNC(=O)[C@H]1CC[C@H](CNC(=O)[C@H]2CC[C@H](CNC(=O)[C@H]3CC[C@H](CNC(=O)CN4CCN(CC(=O)O)CCN(CC(=O)O)CCN(CC(=O)O)CC4)CC3)CC2)CC1)C(=O)O)C(=O)O
21,2.08,-1.12,3.88,1.43,0.3,0.13,4.29,2.3,Not Active,Not Active,O=C(O)CC[C@H](NC(=O)N[C@@H](CCCCNC(=O)[C@H]1CC[C@H](CNC(=O)[C@H]2CC[C@H](CNC(=O)CN3CCN(CC(=O)O)CCN(CC(=O)O)CCN(CC(=O)O)CC3)CC2)CC1)C(=O)O)C(=O)O
28.6,2.71,-2.03,1.68,1.77,0.31,0.2,4.79,1.6,,,O=C(O)CC[C@H](NC(=O)N[C@@H](CCCCNC(=O)[C@H](Cc1ccc2ccccc2c1)NC(=O)CN1CCN(CC(=O)O)CCN(CC(=O)O)CCN(CC(=O)O)CC1)C(=O)O)C(=O)O
17.7,2.48,-1.44,1.09,0.13,0.39,0.11,3.62,3.5,Not Active,,O=C(O)CC[C@H](NC(=O)N[C@@H](CCCCNC(=O)[C@H]1CC[C@H](CNC(=O)[C@H](Cc2ccc3ccccc3c2)NC(=O)CN2CCN(CC(=O)O)CCN(CC(=O)O)CCN(CC(=O)O)CC2)CC1)C(=O)O)C(=O)O
,2.7,,,,Not Determined(Unstable),Not Determined(Unstable),Not Determined(Unstable),Not Determined(Unstable),,,O=C(O)CC[C@H](NC(=O)N[C@@H](CCCCNC(=O)c1ccc(CNC(=O)[C@H](Cc2ccc3ccccc3c2)NC(=O)[C@H]2CC[C@H](CNC(=O)CN3CCN(CC(=O)O)CCN(CC(=O)O)CCN(CC(=O)O)CC3)CC2)cc1)C(=O)O)C(=O)O
,2.63,-2,11.4,16.2,0.59,0.07,2.87,,Active,Not Active,O=C(O)CC[C@H](NC(=O)N[C@@H](CCCCNC(=O)[C@H](Cc1ccc2ccccc2c1)NC(=O)[C@H]1CC[C@H](CNC(=O)CN2CCN(CC(=O)O)CCN(CC(=O)O)CCN(CC(=O)O)CC2)CC1)C(=O)O)C(=O)O [VIPIVOTIDE TETRAXETAN]
7.51,1.78,-1.94,14.3,3.66,0.56,0.1,3.16,5.6,Active,,O=C(O)CC[C@H](NC(=O)N[C@@H](CCCCNC(=O)c1ccc(CNC(=O)c2ccc(CNC(=O)CN3CCN(CC(=O)O)CCN(CC(=O)O)CCN(CC(=O)O)CC3)cc2)cc1)C(=O)O)C(=O)O
12,1.69,-1.71,10.6,9.47,,,,4.9,,,O=C(O)CCc1ccc(O)c(CN(CCN(CC(=O)O)Cc2cc(CCC(=O)NCCCCCC(=O)NCCCC[C@H](NC(=O)N[C@@H](CCC(=O)O)C(=O)O)C(=O)O)ccc2O)CC(=O)O)c1 [GOZETOTIDE]
